Results: paper PMC3785103 (Molecular pharmaceutics, 2013)
Read-outs that look alike come from different tables or passages of the source. [ ]: non-standard residue; d: D form. d2Nal = N[C@H](Cc1ccc2ccccc2c1)C(=O)O; Nle = CCCC[C@H](N)C(=O)O

How the values were obtained:
MC1R = settings: read-out: Ki for MC1R, cited from earlier work
MC5R [1] = settings: read-out: Ki for MC5R; unlabeled peptide ligands; cited from earlier work
[2] = tested on: A375/MC1R and A375 xenograft tumors; experiment: in vivo; settings: female, nu/nu, mouse, 5 nmol/kg
in vivo = settings: female, nu/nu, mouse
MC5R [3] = experiment: Co-injection of MC5R-selective ligand to block kidney uptake of probe; format: in vivo, mouse; settings: 5 nmol/kg MC1RL-800 co-injected with 1 nmol/kg MC5R-selective ligand, 2 h
Summary of the method: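 Female nu/nu mice (6–8 weeks) carried s.c. xenografts: 1 × 10⁶ A375/MC1R cells in the right flank and parental A375 cells in the left. At 500–800 mm³ tumor volume, mice received 5 nmol/kg MC1R ligand–IRDye800CW i.v. (tail vein, in 100 μL sterile saline) co-injected with 1 nmol/kg MC5R-specific ligand. Fluorescence imaging used mean pre-injection tumor signal subtracted from normalized post-injection ROI intensities.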

[4] = design: species or system mouse; settings: mean±s.d. of 10 simulations

Question: Which Ki (MC1R; unlabeled peptide ligands) does the source give for “4-phenylbutyryl-His-DPhe-Arg-Trp-Gly-Lys(hex-5-ynoyl)-NH2 [unlabeled ligand]” here?
Answer: 0.24 nM

Question: And the Ki (MC5R [1])?
Answer: 46 nM

Question: For `CC1(C)C(=CC=C2CCCC(C=CC3=[N+](CCCCS(=O)(=O)[O-])c4ccc(S(=O)(=O)O)cc4C3(C)C)=C2Oc2ccc(S(=O)(=O)O)cc2)N(CCCCCC(=O)NCCN2C(=O)CC(SCCC(=O)NCCCC[C@H](NC(=O)CNC(=O)[C@H](Cc3c[nH]c4ccccc34)NC(=O)[C@H](CCCNC(=N)N)NC(=O)[C@@H](Cc3ccccc3)NC(=O)[C@H](Cc3c[nH]cn3)NC(=O)CCCc3ccccc3)C(N)=O)C2=O)c2ccc(S(=O)(=O)O)cc21` (stereo partly drawn) [MC1RL-800, 4-phenylbutyryl-His-DPhe-Arg-Trp-Gly-Lys(Mpr-IRDye800CW)-NH2], which Ki (MC1R; NIRF dye conjugates) is on record?
Answer: 0.4 ± 0.1 nM

Question: What about the “half-life (clearance) in the tumor” value [2] of the same molecule?
Answer: ~22 h

Question: And the half-life (in vivo; 5 nmol/kg, half-life (clearance) in the tumor)?
Answer: 1320 min

Question: What about the half-life (in vivo; half-life (clearance) in negative tissue) of the same molecule?
Answer: 960 min

Question: What about the “decrease of A375/MC1R tumor signal” value (MC5R [3]) of the same molecule?
Answer: 28%

Question: What about the “Kki, rate of accumulation of ligand in the kidney specific binding compartment” value [4] of the same molecule?
Answer: 1E-2+6.8E-3 (NU.h)^−1

Question: And the “Kko, rate of clearance of ligand from kidney back to the bloodstream” value [4]?
Answer: 0.96 ± 0.14 h⁻¹

Question: And the “Kni, rate of accumulation in non-specific tissue” value [4]?
Answer: 1.8 ± 0.2 (NU.h)^−1

Question: What about the “Kno, rate of clearance from non-specific tissue” value [4] of the same molecule?
Answer: 2.3 ± 0.6 h⁻¹

Question: What about the “Kto, rate of clearance from tumor specific binding compartment” value [4] of the same molecule?
Answer: 26+12 (h)^−1

Question: What about the “Kti, rate of probe accumulation in tumor specific binding compartment” value ([4]; fit to 3 nmol/kg ex vivo data) of the same molecule?
Answer: 2.7+1.4 (NU.h)^−1

Question: What does the source list for “H-YV[Nle]GH[d2Nal]R[dF]DRFG-NH2 [reference compound]”?
Answer: Ki (MC1R; unlabeled peptide ligands): 5.6 nM; Ki (MC5R [1]): 0.71 nM
